The values below come from publication PMC4235008 (Neoplasia (New York, N.Y.), 2014).

In the data set the test system is PC3 xenografts. The data set can be described thus: PET imaging of PC3 xenografted Nu/Nu mice. The class given is in vivo, mouse. Conditions: 15 MBq injected, 20-minute scan. In a few lines:
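Male Nu/Nu mice (4–6 weeks old) got s.c. PC3 cells (1 × 10^6 in PBS, shoulders) or LNCaP cells (2.5 × 10^6 in PBS/Matrigel 1:1, hips). Tumors grew ≥4 weeks to ≥5 mm. Under isoflurane, mice received i.v. 3.7–7.4 MBq 64Cu peptide or 15 MBq [18F]-FDG, on a heated bed. Scans ran 20 min on small-animal PET with 3D MLEM reconstruction. ROI activity was expressed per cm³ as % injected dose.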

For `OC[C@H]1OC(O)[C@H]([18F])[C@@H](O)[C@@H]1O` (stereo partly drawn) [[^18F]-FDG, [^18F]-fluoro-2-deoxy-D-glucose], the “PC3 tumor [18F]-FDG uptake (PET)” value was “faultless”.
